Our source for the yeast fitness values is the RNAGym collection of RNA variant scans (doi:10.1126/science.aae0568).

The chains are these.
B1: tRNA (parent)
chain: GUUCCGUUGGCGUAAUGGUAACGCGUCUCCCUCCUAAGGAGAAGACUGCGGGUUCGAGUCCCGUACGGAACG

Variants at the floor of the assay were thinned out.

In this data set the parent is B1. As to the kind of experiment: yeast fitness relative to wild type (ratio to wild type); higher = fitter; tRNA-Arg(CCU), competitive growth, 37 C, YPD. The method, boiled down: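 Gene amplicons from the start population and from each of six end populations were read by 100-nucleotide paired-end sequencing. Those end populations came from pooled Saccharomyces cerevisiae strains carrying tRNA-Arg(CCU) gene variants at the native locus, competed in YPD at 37°C for 24 hours. Fitness relative to wild type was worked out from changes in genotype frequencies. Genotypes needed ≥ 100 starting reads, and estimates < 0.5 were set to 0.5.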
On to C4U A21U A42G G50C C66U A70U, for which the yeast fitness was ≤ 0.5.

As to C4G U8C G25A A42U, the yeast fitness was ≤ 0.5.

Regarding C4G G12U A14C A57G, the yeast fitness is ≤ 0.5.

With C4U A40G U64C, the yeast fitness stood at 0.952.

For the variant C4G G12C C33G G44C, the yeast fitness is ≤ 0.5.

In the case of C4G C31G U32G, the yeast fitness was ≤ 0.5.

Take C4G G9C C34A A40C: the yeast fitness was found to be 0.538.

With C4G G44A A45C G63A, the yeast fitness is ≤ 0.5.

As for C4U A20U C46A, the yeast fitness came out at 1.02.

For C4G C60U, the yeast fitness was 0.817.

Take C4G U8G G9A C11U C34G C49U: the yeast fitness was ≤ 0.5.

In the case of C4U A20U A40U G67C, the yeast fitness is ≤ 0.5.

Regarding C4U A42G C49U, the yeast fitness amounted to 0.704.

For C4G U7A G9A C11U C30G, the yeast fitness is 0.545.

On to C4G G9C G52A G63C, for which the yeast fitness was ≤ 0.5.

C4G C30A G52C C66U: the yeast fitness is ≤ 0.5.

For C4G U8A C31G, the yeast fitness is ≤ 0.5.

Take C4U A37U G52A: the yeast fitness is ≤ 0.5.

With C4G U8A G12A G48A A69C, the yeast fitness was determined as 0.573.

As for C4G U7C A20G C27A U59G, the yeast fitness was ≤ 0.5.

C4G U8C G25A A42U A69C: the yeast fitness was ≤ 0.5.

Consider C4U A21G C46A U64C, for which the yeast fitness is 0.676.

C4U A42G C66A: the yeast fitness is ≤ 0.5.

Turning to C4U A21C G67U, the yeast fitness is ≤ 0.5.

C4G U7A U19C A20C C24U U53C: the yeast fitness is ≤ 0.5.

As for C4U A37C G50C A57G, the yeast fitness is ≤ 0.5.

In the case of C4U A15U A20C G23A G50C, the yeast fitness is ≤ 0.5.

On to C4G G9A A70C, for which the yeast fitness turned out to be 1.09.

Regarding C4G U8A G12A C34A G50C, the yeast fitness is ≤ 0.5.

Consider C4U A40G U53G A57C C60G A65U, for which the yeast fitness is 0.583.

Regarding C4U A15U A42C A57U, the yeast fitness was ≤ 0.5.

As to C4G G38A C55U C60G, the yeast fitness was ≤ 0.5.

Consider C4G G17A U28A C55U, for which the yeast fitness was ≤ 0.5.

For C4G G6A U47A, the yeast fitness came to 0.61.

On to C4G G6A U47G, for which the yeast fitness is ≤ 0.5.

Consider C4G U7G A36C A37C A57C C66U, for which the yeast fitness was ≤ 0.5.

C4U A20C C30A C55A G67A: the yeast fitness came out at 0.53.

In the case of C4G G17A U26C U28C A40G A70C, the yeast fitness was ≤ 0.5.

With C4G G67A, the yeast fitness was 0.913.

With C4G G67C, the yeast fitness was determined as 0.883.

Regarding C4G U8C C24G U32G, the yeast fitness was ≤ 0.5.

With C4G U53A G63C, the yeast fitness was ≤ 0.5.

Take C4U A15G G23A C34G: the yeast fitness was ≤ 0.5.

For C4U A42C G58A, the yeast fitness stood at 0.567.

Consider C4U A40U G68C, for which the yeast fitness was determined as 0.68.

Consider C4G G9C C46A U59A U64A, for which the yeast fitness is ≤ 0.5.

Take C4G U8G G9A C11U: the yeast fitness is 0.562.

C4U A20G U32G A43C A45U: the yeast fitness is ≤ 0.5.

With C4G U8C G18C A21C C55U, the yeast fitness is ≤ 0.5.

Consider C4U A20G A69C, for which the yeast fitness came to 0.817.

Take C4G G6C C34G A42G C46G: the yeast fitness was ≤ 0.5.

Regarding C4G G18C G58C C61U G68A, the yeast fitness was 0.615.

Take C4G C29U: the yeast fitness was 0.751.

As for C4G G23C C66A, the yeast fitness was ≤ 0.5.

On to C4U A36C, for which the yeast fitness turned out to be 0.542.

Consider C4U A14C G39C, for which the yeast fitness was ≤ 0.5.

C4U A36G G44C G63A: the yeast fitness worked out at 0.572.

On to C4G C49G, for which the yeast fitness came to 0.682.

Consider C4G C49U, for which the yeast fitness worked out at 0.933.

Consider C4G C49A, for which the yeast fitness was 0.541.

Regarding C4G C31U A37G, the yeast fitness came to 0.653.

C4G U8G A42C C55U: the yeast fitness was ≤ 0.5.

On to C4G G12A C27A C31A G52A G58C A70G, for which the yeast fitness is ≤ 0.5.

Regarding C4G C29U C30G G39C, the yeast fitness was ≤ 0.5.

For the variant C4G U16G G48A A57G A69U, the yeast fitness was ≤ 0.5.

On to C4G G23A C55A C61A, for which the yeast fitness amounted to 0.667.

C4G G50A G56A: the yeast fitness was 0.727.

On to C4U A20G A45U C61A C62U, for which the yeast fitness is 0.546.

For the variant C4G C31A G58A, the yeast fitness amounted to 0.635.

Take C4G G9C G41A U53C C55U U59A A70U: the yeast fitness was ≤ 0.5.

On to C4U A36C G63A, for which the yeast fitness was 0.536.

As for C4G G6A C11U G23A A43G, the yeast fitness is ≤ 0.5.

For C4G U8C U16A A21C C24G A45C G48A G67A, the yeast fitness was found to be 0.53.

Consider C4G U35C C49U, for which the yeast fitness stood at 0.533.

Take C4G G48U C66U: the yeast fitness is ≤ 0.5.

In the case of C4G U8C C24G C30G A43C, the yeast fitness is ≤ 0.5.

For C4G G17C U59C, the yeast fitness is 0.746.

For the variant C4G G12A G52A, the yeast fitness was ≤ 0.5.

As for C4U A14G C34A, the yeast fitness is ≤ 0.5.

Turning to C4G C34G A40G G68A, the yeast fitness is ≤ 0.5.

C4G C30U A42U G50C C62A: the yeast fitness stood at 0.511.

As for C4U A15G, the yeast fitness was determined as 0.997.

Regarding C4U A15U, the yeast fitness was found to be 0.89.

As for C4G G6C G39C, the yeast fitness is 0.578.

Take C4G G17A C30U G56A: the yeast fitness is ≤ 0.5.

In the case of C4G C34G G67A, the yeast fitness is ≤ 0.5.

In the case of C4G C31A, the yeast fitness was 0.817.

Take C4G U8G C24A C31G G50A A69U: the yeast fitness was ≤ 0.5.

Take C4U A42C C55U: the yeast fitness is ≤ 0.5.

Take C4U A36G A40C G44C: the yeast fitness is 0.596.

Take C4G U7G A69U: the yeast fitness is ≤ 0.5.

On to C4G U7C C27A A69U, for which the yeast fitness worked out at 0.531.

On to C4G G18C A42U C46G, for which the yeast fitness was ≤ 0.5.

Consider C4G G39C, for which the yeast fitness stood at 0.747.

In the case of C4U A14C G44A U54A A70U, the yeast fitness was ≤ 0.5.

Regarding C4G C49G G56U U64C A65C A70C, the yeast fitness amounted to 0.635.

Consider C4G U19C C62U G63A, for which the yeast fitness turned out to be 0.545.

Take C4G U16A U35A C61G: the yeast fitness was determined as 0.882.

For the variant C4U A15U G68A, the yeast fitness was ≤ 0.5.

Turning to C4U A20U C27G C30G U32C A43G A65C G68C, the yeast fitness is ≤ 0.5.

For C4G G6A U64A, the yeast fitness was found to be 0.651.

For C4G G44C C49G G56A C61G A65U A69G, the yeast fitness was determined as 0.641.

Take C4U A21G C46A G68C: the yeast fitness stood at 0.544.

On to C4U A40U U47C, for which the yeast fitness is 0.643.

Consider C4G U13A U53A A65G, for which the yeast fitness was ≤ 0.5.

As to C4U A42U G67C, the yeast fitness came to 0.676.

Take C4G U8A A14C G48A G63C: the yeast fitness is ≤ 0.5.

In the case of C4G U16G C30U C34A U53G A70C, the yeast fitness was ≤ 0.5.

Consider C4G C33G A40G, for which the yeast fitness turned out to be 0.528.

Turning to C4G U13A G68C, the yeast fitness is 0.541.

Take C4G U8C C24G U47C: the yeast fitness was ≤ 0.5.

Consider C4G C30A C62G, for which the yeast fitness is ≤ 0.5.

For C4U A37C, the yeast fitness is 0.884.

Regarding C4U A21U C55U, the yeast fitness was ≤ 0.5.

Consider C4U A21C G25A C30A C31G U32C G41C, for which the yeast fitness was ≤ 0.5.

Regarding C4U A14G A40U, the yeast fitness was found to be 0.593.

With C4G G17C A43C G51A, the yeast fitness is ≤ 0.5.

C4U A15C C30G G52A A65C: the yeast fitness is ≤ 0.5.

Take C4G G17A C34A A43G G68A: the yeast fitness is ≤ 0.5.

Turning to C4G G25A A45G, the yeast fitness was ≤ 0.5.

As for C4U A15G G23C A37U, the yeast fitness is ≤ 0.5.

Consider C4U A21G U32A A40C C46A, for which the yeast fitness is 0.769.

C4G C33G A65U: the yeast fitness turned out to be 0.605.

Consider C4G U59G, for which the yeast fitness came to 0.653.

As for C4G U8C A15G C22G G23A C49A, the yeast fitness is ≤ 0.5.

Turning to C4G C30A A42C, the yeast fitness was ≤ 0.5.

As to C4G U13G C66U, the yeast fitness turned out to be 0.564.

As for C4G U26A C49U, the yeast fitness was ≤ 0.5.

C4U A20C C46U A70G: the yeast fitness is ≤ 0.5.

Take C4G G18A A45C: the yeast fitness was ≤ 0.5.

On to C4G U19A A21G G52C C55G, for which the yeast fitness was ≤ 0.5.

As to C4G G6A C22G C62U A70C, the yeast fitness is ≤ 0.5.

In the case of C4G G41A A45U G56C, the yeast fitness was ≤ 0.5.

For C4U A40G A65U, the yeast fitness came to 0.596.

For C4U A15C C30G A69C A70G, the yeast fitness is ≤ 0.5.

For the variant C4G U16C C31U A70U, the yeast fitness is ≤ 0.5.

Turning to C4U A45C C60G, the yeast fitness came out at 0.671.

In the case of C4U A21U C24U C27A A37C A40U G67C, the yeast fitness is ≤ 0.5.

Consider C4G U16A A36C, for which the yeast fitness was 0.579.

With C4U A20U U28C C61G, the yeast fitness was ≤ 0.5.

On to C4G U64C G68C, for which the yeast fitness was 0.632.

Turning to C4G G9A G39A, the yeast fitness turned out to be 0.576.

Regarding C4U A15U A45G C62G, the yeast fitness is ≤ 0.5.

Turning to C4U A45C A69U, the yeast fitness was 0.822.

Turning to C4G U13A C33G A36G, the yeast fitness was ≤ 0.5.

For C4U A14G A20C C34U C55U, the yeast fitness is ≤ 0.5.

With C4G U7C C27A U59G, the yeast fitness is 0.574.

As to C4G C30U A42U G50C G63C, the yeast fitness is ≤ 0.5.

For the variant C4U A15C A70U, the yeast fitness came to 0.573.

C4G C34G A43U A70C: the yeast fitness was ≤ 0.5.

With C4G U13C, the yeast fitness came out at 0.886.

Consider C4G U13G, for which the yeast fitness turned out to be 0.882.

For the variant C4G G6C C34G A42G G63C, the yeast fitness is ≤ 0.5.

Regarding C4G C61G A65C, the yeast fitness was ≤ 0.5.

Consider C4U A20G C30A, for which the yeast fitness worked out at 0.81.

Turning to C4U A14G A45C, the yeast fitness was found to be 0.542.

In the case of C4G G9A U32C C33U, the yeast fitness is ≤ 0.5.

With C4U A15G G23C A37U C61A, the yeast fitness is ≤ 0.5.

As to C4G U28C C66U, the yeast fitness came out at 0.524.

Turning to C4U A20U C29U, the yeast fitness is ≤ 0.5.

In the case of C4G U7G G63C, the yeast fitness was determined as 0.521.

C4G G68A: the yeast fitness was found to be 0.904.

In the case of C4G U13A A21C A43U A45G, the yeast fitness worked out at 0.559.

Regarding C4G U7C C27A, the yeast fitness was ≤ 0.5.

Take C4U A21C C27G A43C G48A C66A: the yeast fitness was ≤ 0.5.

With C4G G12U A14C C49U A65G, the yeast fitness is 0.513.

In the case of C4U A14C C55U G58C, the yeast fitness amounted to 0.595.
